Measured values gathered from unrelated publications.
Protocols differ between the studies behind these lines.
Target: Serine/threonine-protein kinase VRK2 (VRK2, Homo sapiens, UniProt Q86Y07)

| Structure (SMILES) | read-out | action | method | tested at | endpoint | result |
| --- | --- | --- | --- | --- | --- | --- |
| Cc1ccc(C(=O)Nc2ccc(CN3CCN(C)CC3)c(C(F)(F)F)c2)cc1C#Cc1cnc2cccnn12 | enzyme activity | inhibitor | – | 23.5 nM | remaining activity | 74% |
| CO[C@@H](C)c1c(Nc2ccc([C@H](N(C)C(=O)C3CCS(=O)(=O)CC3)C(F)(F)F)cc2)cnc2cc(Cl)nn12 | cell-free assay | – | competition with immobilised ligand | 1 µM | remaining binding | 100% |
| CCCS(=O)(=O)Nc1ccc(F)c(C(=O)c2c[nH]c3ncc(-c4ccc(Cl)cc4)cc23)c1F | enzyme activity | inhibitor | – | 1 µM | inhibition | < 10% |
| CCCOc1ccc(OC)c(F)c1C(=O)c1ccc(C(=O)N[C@@H]2CNC[C@H]2NC(=O)c2ccc3[nH]ncc3c2)cc1 | enzyme activity | inhibitor | – | 10 µM | remaining activity | 129% |
| CC1(C)NC(=O)c2[nH]c3c(Cl)c(Cl)ccc3c2C1C#N (centres unmarked) | thermal stability | – | DSF | 10 µM | ΔTm | -0.1 °C |
| CN1CC(Oc2cnc(C#N)cc2-c2ccn3nc(NC(=O)C4CC4)cc3c2)C1 | enzyme activity | inhibitor | – | 1 µM | inhibition | -9% |
| Cn1c2c(c3ccc(Cl)c(Cl)c31)C(C#N)C(C)(C)NC2=O (centres unmarked) | thermal stability | – | DSF | 10 µM | ΔTm | 0.8 °C |
| CN(C)C(=O)Cn1cc(-c2nc([C@@](C)(c3ccc(-c4cnc(N)nc4)cc3)C3CC3)no2)cn1 | cell-free assay | – | competition with immobilised ligand | 1 µM | remaining binding | 92% |
| Nc1ncnc2occ(-c3ccc(NC(=O)Nc4cc(C(F)(F)F)ccc4F)cc3)c12 | cell-free assay | inhibitor | – | 20 µM | remaining signal | 2.4% |
| Cc1cc(-n2nc(Cc3cc(F)cc(C(F)(F)F)c3)nc2C)ccc1C(N)=O | cell-free assay | – | competition with immobilised ligand | 1 µM | remaining binding | 100% |
| Cn1c2c(c3ccc(Cl)c(Cl)c31)C(C#N)C1(CCOCC1)NC2=O (centres unmarked) | thermal stability | – | DSF | 10 µM | ΔTm | 0 °C |
| c1ccc(N2CCN(Cc3nc4ccccc4[nH]3)CC2)nc1 | binding | – | competition with immobilised ligand | 1 µM | remaining binding | 100% |
| Cc1ccc(Nc2nccc(N(C)c3ccc4c(C)n(C)nc4c3)n2)cc1S(N)(=O)=O | enzyme activity | inhibitor | – | 10 µM | inhibition | -18% |
| FC(F)(F)c1ccc2c(c1)nc(-c1cccnc1)n2C1CC1 | cell-free assay | – | competition with immobilised ligand | 1 µM | remaining binding | 100% |
| CCC1(CC)NC(=O)c2c(c3ccc(Cl)c(Cl)c3n2C)C1C#N (centres unmarked) | thermal stability | – | DSF | 10 µM | ΔTm | 0.1 °C |
| O=C(Nc1cnc(Oc2ccc(F)cc2)nc1)N1CCc2ncccc2[C@@H]1c1ccc(F)cc1 | cell-free assay | – | competition with immobilised ligand | 1 µM | remaining binding | 100% |
| Cc1cnc(NC2CCOCC2)nc1-n1cnc(C(=O)NC(CN)c2cc(F)cc(Cl)c2)c1 (centres unmarked) | enzyme activity | inhibitor | radiometric | 1 µM | remaining activity | 99% |
| N#Cc1ccc(Nc2ccc3[nH]c(=O)[nH]c3c2)c(Cl)c1 | cell-free assay | – | competition with immobilised ligand | 1 µM | remaining binding | 100% |
| Cn1c2c(c3ccccc31)C(C#N)C(C)(C)NC2=O (centres unmarked) | thermal stability | – | DSF | 10 µM | ΔTm | 0.2 °C |
| CNC(=O)c1cc(Oc2ccc(NC(=O)Nc3ccc(Cl)c(C(F)(F)F)c3)cc2)ccn1 | enzyme activity | inhibitor | – | 10 µM | inhibition | -16% |
| Cn1c2c(c3ccc(Cl)c(Cl)c31)C(C#N)C1(CCNCC1)NC2=O (racemic) | thermal stability | – | DSF | 10 µM | ΔTm | 0.3 °C |
| CC(C)(C)c1nc2c(s1)c1nc(N)ncc1c1ccc(NS(=O)(=O)c3c(F)cccc3F)c(F)c12 | enzyme activity | inhibitor | radiometric | 1 µM | remaining activity | 116% |
| CCN(CC)CCNC(=O)c1c(C)[nH]c(/C=C2\C(=O)Nc3ccc(F)cc32)c1C | enzyme activity | inhibitor | – | 10 µM | inhibition | -10% |
